Experimental findings from ChEMBL document CHEMBL3808276, “Identification of Adenine and Benzimidazole Nucleosides as Potent Human Concentrative Nucleoside Transporter 2 Inhibitors: Potential Treatment for Hyperuricemia and Gout” (J Med Chem, 2016) are described below.

Data set [1] concerns the target T1, Sodium/nucleoside cotransporter 2 (Homo sapiens, UniProt O43868).
T1 sequence (O43868 whole entry): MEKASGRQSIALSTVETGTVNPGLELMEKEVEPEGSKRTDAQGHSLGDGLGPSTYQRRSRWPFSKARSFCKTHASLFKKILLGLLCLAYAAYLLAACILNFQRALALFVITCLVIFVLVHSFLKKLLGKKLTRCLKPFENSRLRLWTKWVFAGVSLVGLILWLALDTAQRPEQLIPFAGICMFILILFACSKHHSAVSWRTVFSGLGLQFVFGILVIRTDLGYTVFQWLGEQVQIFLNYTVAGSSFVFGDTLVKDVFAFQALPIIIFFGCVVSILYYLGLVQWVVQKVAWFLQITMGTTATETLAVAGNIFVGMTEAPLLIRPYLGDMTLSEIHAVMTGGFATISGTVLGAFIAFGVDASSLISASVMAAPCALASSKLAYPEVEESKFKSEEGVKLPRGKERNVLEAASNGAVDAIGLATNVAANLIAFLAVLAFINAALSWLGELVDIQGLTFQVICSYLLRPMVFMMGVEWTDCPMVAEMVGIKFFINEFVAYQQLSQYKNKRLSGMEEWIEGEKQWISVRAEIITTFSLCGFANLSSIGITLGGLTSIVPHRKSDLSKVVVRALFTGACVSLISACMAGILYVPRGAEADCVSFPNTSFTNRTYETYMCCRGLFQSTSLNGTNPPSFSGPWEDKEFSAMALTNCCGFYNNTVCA
Nature of the data set: Inhibition of human CNT2 expressed in African green monkey COS7 cells assessed as reduction of [14C]-inosine uptake by liquid scintillation counting analysis. The format is cell-based, COS-7. Put shortly: (§1)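 COS-7 cells transiently transfected with hCNT2 in pCI-neo, assayed after 2 days. Pretreated in Na+-free choline buffer, 37 °C, 2×10 min. Uptake of 10 µM [14C]inosine for 30 min at 37 °C with 10 µM NBMPR, ±Na+, pH 7.4. Na+-dependent uptake set as 100%; lysate counted by scintillation. IC50 by nonlinear regression, ≥3 experiments; top concentration 100 µM.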

For data set [2], the target named is T2, Sodium/nucleoside cotransporter 2 (Rattus norvegicus) (UniProt Q62773).
T2 sequence (whole entry): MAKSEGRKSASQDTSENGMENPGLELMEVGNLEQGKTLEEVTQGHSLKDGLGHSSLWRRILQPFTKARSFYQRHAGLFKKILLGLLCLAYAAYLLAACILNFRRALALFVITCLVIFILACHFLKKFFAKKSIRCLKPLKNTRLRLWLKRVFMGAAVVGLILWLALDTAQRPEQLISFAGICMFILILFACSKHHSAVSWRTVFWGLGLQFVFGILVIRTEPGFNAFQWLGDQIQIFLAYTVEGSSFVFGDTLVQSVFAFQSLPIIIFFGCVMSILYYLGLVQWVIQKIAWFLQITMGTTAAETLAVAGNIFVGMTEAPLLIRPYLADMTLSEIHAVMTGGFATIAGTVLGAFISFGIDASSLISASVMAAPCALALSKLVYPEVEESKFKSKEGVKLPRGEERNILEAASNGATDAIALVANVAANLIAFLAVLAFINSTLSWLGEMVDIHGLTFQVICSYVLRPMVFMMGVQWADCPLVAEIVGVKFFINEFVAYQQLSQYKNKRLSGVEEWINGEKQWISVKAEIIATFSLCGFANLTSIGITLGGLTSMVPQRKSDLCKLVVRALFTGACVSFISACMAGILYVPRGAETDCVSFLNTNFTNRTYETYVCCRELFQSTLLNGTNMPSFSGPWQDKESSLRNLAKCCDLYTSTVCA
The data set can be described thus: Inhibition of rat CNT2 expressed in African green monkey COS7 cells assessed as reduction of [14C]-inosine uptake at 100 uM by liquid scintillation counting analysis. The format is cell-based. To be noted: COS-7.

Data set [3] addresses T3, Sodium/nucleoside cotransporter 2 (Homo sapiens) (UniProt O43868).
T3 sequence (whole entry): T1 sequence (O43868 whole entry)
Nature of the data set: Inhibition of human CNT2 expressed in African green monkey COS7 cells assessed as reduction of [14C]-inosine uptake at 100 uM by liquid scintillation counting analysis. The following applies: COS-7. The class given is cell-based. Put shortly: as §1

A short description of data set [4]: Solubility of compound in JP2 at pH 6.8 after 1 hr at 37 degC. The class given is physicochemical. To be noted: JP2, pH 6.8. Put shortly: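 Solubility measured in JP2, a 1:1 mix of pH 6.8 phosphate buffer and water, after incubation for 1 h at 37 °C.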
For data set [5], the target named is T4, Sodium/nucleoside cotransporter 2 (Rattus norvegicus, UniProt Q62773).
T4 sequence (Q62773 whole entry): T2 sequence (whole entry)
The data set can be described thus: Inhibition of rat CNT2 expressed in African green monkey COS7 cells assessed as reduction of [14C]-inosine uptake by liquid scintillation counting analysis. The format is cell-based, COS-7. The gist of the method: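 rCNT2 transiently expressed in COS-7 cells, used 2 days post-transfection. 10 µM [14C]inosine uptake at 37 °C for 30 min in the presence of 10 µM NBMPR. Uptake run with Na+ or with choline replacing Na+, pH 7.4; the Na+-dependent difference defined 100% transport. Scintillation read-out; IC50 by nonlinear regression, ≥3 independent runs.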

The target in data set [6] is T2, Sodium/nucleoside cotransporter 2 (Rattus norvegicus). The data set can be described thus: Inhibition of rat CNT2 expressed in African green monkey COS7 cells assessed as reduction of [14C]-inosine uptake at 1000 uM by liquid scintillation counting analysis. The following applies: COS-7. The class given is cell-based. The gist of the method: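 rCNT2 cDNA in pCI-neo, transiently transfected into COS-7 cells and assayed 2 days later. Cells were pre-incubated twice for 10 min at 37 °C in Na+-free choline buffer, pH 7.4. Uptake of 10 µM [14C]/unlabeled inosine ran 30 min at 37 °C with 10 µM NBMPR. Na+-dependent uptake (Na+ minus choline buffer) was set as 100%, and percent inhibition was taken at 1000 µM.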

In brackets after ≈: the same amount, converted by molar mass. Activity calls are given as the source filed them. The rule behind the calls is not given here.

In general, IC50 refers to the point on the concentration scale where inhibition reaches its midpoint. In general, inhibition refers to how much of the control response was suppressed. Turning to `Nc1ncnc2c1nc(NCc1ccc(-c3ccccc3)cc1O)n2[C@@H]1O[C@H](CO)[C@@H](O)[C@H]1O`, the IC50 in data set [1] is 1.3 µM. Further, the inhibition result in data set [2] is “inactive”.

For `CCCOc1cc(-c2ccccc2)ccc1CNc1nc2c(N)ncnc2n1[C@@H]1O[C@H](CO)[C@@H](O)[C@H]1O`, the inhibition result in data set [3] and in data set [2] was “inactive” in each case.

As usually defined, the solubility is the concentration that dissolves in the medium under given conditions. Take `Nc1ncnc2c1nc(NCc1ccc(-c3ccccc3)cc1)n2[C@@H]1O[C@H](CO)[C@@H](O)[C@H]1O`: the inhibition entry in data set [2] was “inactive”. Moreover, the solubility at 1 h in data set [4] was found to be 3 µg/mL (≈ 6.69 µM).

In the case of `Nc1ncnc2c1nc(NCc1ccc(-c3ccccc3)c(OCCCCCO)c1)n2[C@@H]1O[C@H](CO)[C@@H](O)[C@H]1O`, the IC50 in data set [1] was 1.6 µM; in data set [5], 60 µM.

With `CC(C)Oc1cc(CNc2nc3c(N)ncnc3n2[C@@H]2O[C@H](CO)[C@@H](O)[C@H]2O)ccc1-c1ccccc1`, the IC50 in data set [1] amounted to 10.4 µM. The inhibition entry in data set [2] was “inactive”.

As to `COc1cc(-c2ccccc2)ccc1CNc1nc2c(N)ncnc2n1[C@@H]1O[C@H](CO)[C@@H](O)[C@H]1O`, the IC50 in data set [1] amounted to 1.1 µM. For the same compound, the inhibition entry in data set [2] is “inactive”. Moreover, in data set [4], the solubility at 1 h turned out to be 4 µg/mL (≈ 8.36 µM).

Turning to `COc1cc(CNc2nc3c(N)ncnc3n2[C@@H]2O[C@H](CO)[C@@H](O)[C@H]2O)ccc1-c1ccccc1`, in data set [1], the IC50 was 1.3 µM. The inhibition entry in data set [2] was “inactive”. The compound also displayed a solubility at 1 h in data set [4] of 215 µg/mL (≈ 449 µM).

On to `O=c1[nH]cnc2c1nc(NCc1ccc(-c3ccccc3)c(OCCCCO)c1)n2[C@@H]1O[C@H](CO)[C@@H](O)[C@H]1O`, for which the IC50 in data set [1] is 20.1 µM; in data set [5], above 1000 µM. Besides, the inhibition in data set [6] amounted to 18%.

Consider `COC(=O)COc1cc(CNc2nc3c(N)ncnc3n2[C@@H]2O[C@H](CO)[C@@H](O)[C@H]2O)ccc1-c1ccccc1`, for which the concentration for half-maximal inhibition (IC50) in data set [1] turned out to be 3.3 µM. For the same compound, the inhibition entry in data set [2] was “inactive”.

Take `Nc1ncnc2c1nc(NCc1ccc(-c3ccncc3)cc1)n2[C@@H]1O[C@H](CO)[C@@H](O)[C@H]1O`: the IC50 in data set [1] worked out at 2.7 µM. Besides, the inhibition result in data set [2] is “inactive”.

Take `CCOc1cc(CNc2nc3c(N)ncnc3n2[C@@H]2O[C@H](CO)[C@@H](O)[C@H]2O)ccc1-c1ccccc1`: in data set [1], the half-maximal inhibitory concentration (IC50) turned out to be 2.3 µM. For the same compound, the inhibition entry in data set [2] is “inactive”. The compound further had a solubility at 1 h in data set [4] of 121 µg/mL (≈ 246 µM).

For the compound `NC(=O)COc1cc(CNc2nc3c(N)ncnc3n2[C@@H]2O[C@H](CO)[C@@H](O)[C@H]2O)ccc1-c1ccccc1`, the IC50 is 5.5 µM in data set [1] and above 100 µM in data set [5]. The inhibition in data set [2] was below 5%.

With `CCOc1cc(-c2ccccc2)ccc1CNc1nc2c(N)ncnc2n1[C@@H]1O[C@H](CO)[C@@H](O)[C@H]1O`, the IC50 in data set [1] worked out at 5.4 µM. In addition, the inhibition result in data set [2] is “inactive”. In data set [4], this compound had a solubility at 1 h of 2 µg/mL (≈ 4.06 µM).

`Nc1ncnc2c1nc(NCc1ccc(-c3ccccc3)c(OCCO)c1)n2[C@@H]1O[C@H](CO)[C@@H](O)[C@H]1O`: the IC50 in data set [1] is 3.1 µM; in data set [5], above 100 µM. In addition, the inhibition in data set [2] came to 49%.

In the case of `Nc1ncnc2c1nc(NCc1ccc(-c3ccccn3)cc1)n2[C@@H]1O[C@H](CO)[C@@H](O)[C@H]1O`, the IC50 in data set [1] is 1.5 µM. In addition, the inhibition entry in data set [2] was “inactive”.

For `Nc1ncnc2c1nc(NCc1ccc(-c3ccccc3)c(OCCCO)c1)n2[C@@H]1O[C@H](CO)[C@@H](O)[C@H]1O`, the 50% inhibitory concentration (IC50) in data set [1] worked out at 1.1 µM; in data set [5], 45.1 µM.

Regarding `CC(C)Oc1cc(-c2ccccc2)ccc1CNc1nc2c(N)ncnc2n1[C@@H]1O[C@H](CO)[C@@H](O)[C@H]1O`, the IC50 in data set [1] worked out at 9.3 µM. For the same compound, the inhibition entry in data set [2] is “inactive”.

Turning to `Nc1ncnc2c1nc(NCc1ccc(-c3cccnc3)cc1)n2[C@@H]1O[C@H](CO)[C@@H](O)[C@H]1O`, the IC50 is 1 µM in data set [1] and above 100 µM in data set [5]. Besides, the inhibition in data set [2] came out at 11%.

As to `CCCOc1cc(CNc2nc3c(N)ncnc3n2[C@@H]2O[C@H](CO)[C@@H](O)[C@H]2O)ccc1-c1ccccc1`, the IC50 in data set [1] stood at 5.2 µM. Also, the inhibition entry in data set [2] was “inactive”.

Turning to `Nc1ncnc2c1nc(NCc1ccc(-c3ccccc3)c(O)c1)n2[C@@H]1O[C@H](CO)[C@@H](O)[C@H]1O`, the IC50 in data set [1] was found to be 1.2 µM. Moreover, the inhibition result in data set [2] was “inactive”.
